Reference: ChEMBL document CHEMBL2331521, “Biologically active withanolides from Withania coagulans” (J Nat Prod, 2013)

Legend:
[1] = Inhibition of TNFalpha-induced NFkappaB (unknown origin) activation expressed in HEK293 cells after 6 hrs by luciferase reporter gene assay; format: cell-based; conditions: Homo sapiens, HEK293, 6 h
How it was run: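 HEK293 cells stably transfected with luciferase reporter under multiple NF-κB response elements, seeded 2 × 10^4/well, grown 48 h in DMEM/10% FBS/2 mM glutamine. Medium replaced; cells given test substances plus human recombinant TNF-α 2 ng/mL (0.14 nM) for 6 h, lysed, frozen −80 °C overnight, luciferase luminescence read. Percent inhibition; IC50 from dilution series (top 20 μM), each tested three times, curve-fitted.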

RAW264.7 [2] = assay: Cancer chemopreventive activity in mouse RAW264.7 cells assessed as inhibition of LPS-induced nitric oxide production at 20 ug/mL treated 30 mins before LPS challenge measured after 20 hrs by Griess reagent assay
[3] = Cytotoxicity against mouse RAW264.7 cells assessed as cell survival at 20 ug/mL by SRB assay; format: cell-based; conditions: read-out: Survival
How it was run: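 RAW 264.7 cells run under the NO assay conditions (30 min sample pretreatment, then 1 μg/mL LPS for 20 h). Cells fixed with 10% TCA and stained with 0.4% SRB in 1% acetic acid. Bound dye dissolved in 10 mM Tris and OD read at 515 nm.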

HEK293 [4] = assay: Inhibition of TNFalpha-induced NFkappaB (unknown origin) activation expressed in HEK293 cells at 20 uM after 6 hrs by luciferase reporter gene assay; format: cell-based; conditions: Homo sapiens
How it was run: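 HEK293 cells stably carrying an NF-κB response element–luciferase construct (hygromycin-selected). Seeded 2 × 10^4/well in DMEM with 10% FBS, antibiotics and 2 mM L-glutamine, grown 48 h. Fresh medium, then samples with recombinant human TNF-α 2 ng/mL (0.14 nM) for 6 h. Cells lysed, frozen overnight at −80 °C, luciferase luminescence read, percent inhibition calculated. TPCK positive control.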

[5] = Cytotoxicity against human HEK293 cells assessed as cell survival at 20 uM by SRB assay; format: cell-based; conditions: read-out: Survival
How it was run: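 293/NFκB-luc cells seeded 2 × 10^4/well and grown 48 h. Run in parallel with the reporter assay: fresh medium, samples plus TNF-α 2 ng/mL for 6 h. Fixed with 20% TCA at 4 °C for 30 min, stained with 0.4% SRB in 1% acetic acid for 30 min at room temperature. Dye solubilised in 10 mM Tris base (pH 10), OD read at 515 nm, percent survival calculated.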

RAW264.7 [6] = assay: Cancer chemopreventive activity in mouse RAW264.7 cells assessed as inhibition of LPS-induced nitric oxide production treated 30 mins before LPS challenge measured after 20 hrs by Griess reagent assay
HEK293 [7] = assay: Cytotoxicity against human HEK293 cells assessed as cell survival by SRB assay; format: cell-based
How it was run: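 293/NFκB-luc cells (HEK293 stably carrying NF-κB-response-element luciferase reporter) seeded 2 × 10^4/well, grown 48 h in DMEM/10% FBS; treated with samples plus TNF-α 2 ng/mL (0.14 nM) for 6 h. Then TCA-fixed (20%, 4 °C, 30 min), stained 0.4% SRB in 1% acetic acid, dye solubilized in 10 mM Tris base pH 10; OD 515 nm; percent survival at 20 μM.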

Compound	IC50 [1]	inhibition at 20 µg/mL (RAW264.7 [2])	viability at 20 ug/mL [3]	inhibition (HEK293 [4])	viability at 20 µM [5]	IC50 (RAW264.7 [6])	IC50 (HEK293 [7])
CC1=C(CO)C(=O)O[C@@H]([C@](C)(O)[C@@]2(O)CC=C3[C@@H]4CC=C5CC=CC(=O)[C@]5(C)[C@H]4CC[C@@]32C)C1 [WITHACOAGULIN H]	5 µM	100%	70.4%	98.3%	90.3%	3.1 µM	
CC1=C(C)C(=O)O[C@@H]([C@](C)(O)[C@H]2CC[C@@]3(O)[C@@H]4CC=C5CC=CC(=O)[C@]5(C)[C@H]4CC[C@]23C)C1	12.3 µM	88.5%	100%	86.9%	71.9%	37.5 µM	
CC1=C(C)C(=O)O[C@@H]([C@](C)(O)[C@@]2(O)CC[C@]3(O)[C@@H]4CC=C5C=CCC(=O)[C@]5(C)[C@H]4CC[C@]23C)C1 [WITHACOAGULIN I]	8.8 µM	69.8%	100%	89.9%	89.4%	29 µM	
CC1=C(C)C(=O)O[C@@H]([C@](C)(O)C2=CC[C@@]3(O)[C@@H]4CC=C5CC=CC(=O)[C@]5(C)[C@H]4CC[C@]23C)C1	5.7 µM	69.1%	100%	90.2%	100%	10.4 µM	
Cc1ccc(S(=O)(=O)/C=C/C#N)cc1	5 µM						
CC1=C(CO)C(=O)O[C@@H]([C@](C)(O)[C@H]2CC[C@@]3(O)[C@@H]4CC=C5CC=CC(=O)[C@]5(C)[C@H]4CC[C@]23C)C1	7 µM	31.4%	100%	92.8%	100%		
CC1=C(CO)C(=O)O[C@@H]([C@](C)(O)[C@]2(O)CC[C@@]3(O)[C@@H]4CC=C5CC=CC(=O)[C@]5(C)[C@H]4CC[C@]23C)C1	1.6 µM	95.1%	100%	90.1%	88.6%	6.9 µM	
CC1=C(C)C(=O)O[C@@H]([C@](C)(O)[C@]2(O)CC[C@@]3(O)[C@@H]4CC=C5CC=CC(=O)[C@]5(C)[C@H]4CC[C@]23C)C1 [WITHANOLIDE F]	5.7 µM	84.6%	100%	90.8%	100%	10.9 µM	
CC1=C(CO)C(=O)O[C@@H]([C@](C)(O)[C@H]2CC=C3[C@@H]4CC=C5CC=CC(=O)[C@]5(C)[C@H]4CC[C@@]32C)C1	12.4 µM	76.3%	100%	88.6%	48.3%	38.2 µM	
CC1=C(CO)C(=O)O[C@@H]([C@](C)(O)[C@@]2(O)CC[C@H]3[C@@H]4CC=C5CC=CC(=O)[C@]5(C)[C@H]4CC[C@@]32C)C1 [WITHACOAGULIN G]	11.8 µM	100%	96.7%	90.1%	93.2%	1.9 µM	
Cc1ccc(S(=O)(=O)N[C@@H](Cc2ccccc2)C(=O)CCl)cc1 [TPCK]	10.8 µM						3.8 µM
